In ChEMBL document CHEMBL3108749, “Discovery of a non-estrogenic irreversible inhibitor of 17β-hydroxysteroid dehydrogenase type 1 from 3-substituted-16β-(m-carbamoylbenzyl)-estradiol derivatives” (J Med Chem, 2014):
Active and inactive are the calls of the source. The rule behind the calls is not given here.

Assays:
[1] = target: T1, 17-beta-hydroxysteroid dehydrogenase type 1 (Homo sapiens, UniProt P14061); assay: Inhibition of 17-beta HSD1 in human T47D cells assessed as transformation of [14C]E1 to [14C]E2 after 24 hrs by thin layer chromatography; format: cell-based
T1 sequence (P14061 whole entry): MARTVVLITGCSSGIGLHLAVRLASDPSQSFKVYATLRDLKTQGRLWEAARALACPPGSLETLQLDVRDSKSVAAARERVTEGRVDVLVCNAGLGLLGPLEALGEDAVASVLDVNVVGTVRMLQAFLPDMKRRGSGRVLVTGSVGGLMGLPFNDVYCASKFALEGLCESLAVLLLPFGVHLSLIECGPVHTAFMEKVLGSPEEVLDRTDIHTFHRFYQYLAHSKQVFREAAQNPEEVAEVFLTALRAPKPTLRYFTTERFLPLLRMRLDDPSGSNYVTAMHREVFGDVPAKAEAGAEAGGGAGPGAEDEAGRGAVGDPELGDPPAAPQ
Method in brief: (§1)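 Intact T-47D cells in RPMI with insulin (50 ng/mL) and 5% dextran-charcoal-treated FBS. After 24 h, inhibitor (from EtOH stock) added at 0.1 or 1 μM for screening or 1 nM–10 μM for IC50, with [14C]-E1 (60 nM), for 24 h. Ether extraction, TLC (toluene/acetone 4:1). IC50 = concentration halving E1→E2 conversion; triplicates, at least two experiments.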

[2] = target: T2, 17-beta-hydroxysteroid dehydrogenase type 1 (Homo sapiens) (UniProt P14061); assay: Inhibition of 17-beta HSD1 in human T47D cells assessed as transformation of [14C]E1 to [14C]E2 at 0.1 uM after 24 hrs by thin layer chromatography; format: cell-based
T2 sequence (whole entry): T1 sequence (P14061 whole entry)
Method in brief: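 T-47D cells (endogenous 17β-HSD1) are seeded at 3000 cells/well in RPMI with insulin (50 ng/mL) and 5% charcoal-stripped FBS. After 24 h, compound (from EtOH stock, 0.1 μM final) is added with [14C]-E1 (60 nM) for 24 h. Steroids are extracted into diethyl ether, separated by silica TLC (toluene/acetone 4:1) and quantified. Mean ± SD of ≥2 independent experiments in triplicate.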

T47D [3] = assay: Cytotoxicity against human estrogen-starved estrogen-sensitive T47D cells assessed as cell growth at 0.1 uM after 7 days by MTS assay relative to control; format: functional; conditions: 168 h, read-out: Activity
Method in brief: (§2)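 MCF-7 (DMEM-F12) or T-47D (RPMI) cells are kept in medium with insulin (50 ng/mL) and 5% dextran-coated charcoal-treated FBS, seeded at 3000 cells/well. After 48 h, medium is replaced with medium containing compound, renewed every two days, and cells grow seven days. Growth is read by CellTiter 96 aqueous (MTS) assay as % proliferation vs basal control (0%). Scored −/+/++/+++ bands.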

T47D [4] = assay: Cytotoxicity against human estrogen-starved estrogen-sensitive T47D cells assessed as cell growth at 1 uM after 7 days by MTS assay relative to control; format: functional; conditions: 168 h, read-out: Activity; method in brief: as §2
[5] = target: T3, 3-keto-steroid reductase/17-beta-hydroxysteroid dehydrogenase 7 (Homo sapiens) (UniProt P56937); assay: Inhibition of 17-beta HSD7 (unknown origin) transfected in HEK293 cells using [14C]E1 as substrate at 10 uM; format: cell-based
T3 sequence (whole entry): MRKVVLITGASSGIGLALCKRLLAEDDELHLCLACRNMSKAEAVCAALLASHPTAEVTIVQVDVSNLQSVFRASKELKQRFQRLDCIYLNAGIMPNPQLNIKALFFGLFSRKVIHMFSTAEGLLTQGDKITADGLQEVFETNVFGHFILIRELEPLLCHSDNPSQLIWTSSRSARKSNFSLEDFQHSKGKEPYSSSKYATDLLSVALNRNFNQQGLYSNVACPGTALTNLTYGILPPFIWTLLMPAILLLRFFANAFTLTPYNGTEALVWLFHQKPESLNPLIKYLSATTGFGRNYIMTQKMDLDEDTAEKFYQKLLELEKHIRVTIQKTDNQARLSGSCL
Method in brief: (§3)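 Stably transfected HEK-293 cells in stripped-serum MEM with G418 and insulin, seeded 48 h. Then treated with compound in DMSO (<0.5% final) plus 60 nM substrate: [14C]-E2 for 17β-HSD2, [14C]-E1 for 17β-HSD7 and 17β-HSD12. Stopped at 12–25% substrate conversion; ether extraction, TLC, radiolabel quantification; triplicates, at least two experiments.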

[6] = target: T4, Very-long-chain 3-oxoacyl-CoA reductase (Homo sapiens) (UniProt Q53GQ0); assay: Inhibition of 17-beta HSD12 (unknown origin) transfected in HEK293 cells using [14C]E1 as substrate at 10 uM; format: cell-based; method in brief: as §3
T4 sequence (whole entry): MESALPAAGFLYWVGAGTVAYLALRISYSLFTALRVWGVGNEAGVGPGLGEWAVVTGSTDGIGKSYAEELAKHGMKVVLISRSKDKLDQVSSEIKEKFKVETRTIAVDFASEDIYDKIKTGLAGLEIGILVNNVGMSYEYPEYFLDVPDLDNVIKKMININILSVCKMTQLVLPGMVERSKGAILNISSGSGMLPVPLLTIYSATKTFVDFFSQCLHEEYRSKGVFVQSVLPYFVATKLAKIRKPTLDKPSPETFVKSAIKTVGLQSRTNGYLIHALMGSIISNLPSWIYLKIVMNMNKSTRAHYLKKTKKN

[7] = target: T5, 17-beta-hydroxysteroid dehydrogenase type 2 (Homo sapiens) (UniProt P37059); assay: Inhibition of 17-beta HSD2 (unknown origin) transfected in HEK293 cells using [14C]E2 as substrate at 10 uM; format: cell-based; method in brief: as §3
T5 sequence (whole entry): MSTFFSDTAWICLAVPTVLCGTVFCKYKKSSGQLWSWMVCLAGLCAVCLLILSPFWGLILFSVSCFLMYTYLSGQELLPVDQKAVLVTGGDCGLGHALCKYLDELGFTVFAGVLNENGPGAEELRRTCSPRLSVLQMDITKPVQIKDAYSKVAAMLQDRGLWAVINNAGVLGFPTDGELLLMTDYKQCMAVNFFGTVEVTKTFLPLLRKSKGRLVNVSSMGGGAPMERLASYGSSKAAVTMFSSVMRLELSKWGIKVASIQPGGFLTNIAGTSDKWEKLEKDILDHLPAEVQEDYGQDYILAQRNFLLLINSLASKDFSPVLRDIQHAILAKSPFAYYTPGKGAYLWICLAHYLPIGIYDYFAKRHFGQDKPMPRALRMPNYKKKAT

[8] = target: T2, 17-beta-hydroxysteroid dehydrogenase type 1 (Homo sapiens); assay: Competitive inhibition of 17-beta HSD1 (unknown origin) using [14C]E1/E1 as substrate assessed as transformation of [14C]E1 to [14C]E2 at 0.1 to 0.5 uM after 45 mins by thin layer chromatography
Method in brief: (§4)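 Purified 17β-HSD1 in buffer (100 mM Tris, 20% glycerol, 0.2 mg/mL BSA, 2 mM EDTA) with 1 mM NADPH, preincubated at 37 °C with inhibitor (0, 100 or 500 nM), with or without unlabeled E1 (500 nM), over varying times. Then diluted 1:20 with [14C]-E1 (60 nM final), 45 min at 37 °C. Ether extraction, TLC, radiolabel quantification; activity as % of initial; triplicate.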

[9] = target: T1, 17-beta-hydroxysteroid dehydrogenase type 1; assay: Inhibition of 17-beta HSD1 in human T47D cells; format: cell-based; method in brief: as §1
MCF7 [10] = assay: Cytotoxicity against human estrogen-starved estrogen-sensitive MCF7 cells assessed as cell growth at 1 uM after 7 days by MTS assay relative to control; format: functional; conditions: MCF7, 168 h, read-out: Activity; method in brief: as §2
MCF7 [11] = assay: Cytotoxicity against human estrogen-starved estrogen-sensitive MCF7 cells assessed as cell growth at 0.1 uM after 7 days by MTS assay relative to control; format: functional; conditions: MCF7, 168 h, read-out: Activity; method in brief: as §2
[12] = target: T2, 17-beta-hydroxysteroid dehydrogenase type 1 (Homo sapiens); assay: Irreversible inhibition of 17-beta HSD1 (unknown origin) using [14C]E1 as substrate at 0.1 to 0.5 uM after 45 mins by thin layer chromatography; method in brief: as §4
[13] = target: T2, 17-beta-hydroxysteroid dehydrogenase type 1 (Homo sapiens); assay: Inhibition of 17-beta HSD1 (unknown origin) using [14C]E1 as substrate at 0.1 to 0.5 uM by thin layer chromatography; conditions: TDE = time-dependent effect; method in brief: as §4
Cytochrome P450 3A4 = Cytochrome P450 3A4 (Homo sapiens, UniProt P08684); assay: Inhibition of CYP3A4 (unknown origin) by fluorescence assay; format: ADME
Method in brief: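 Commercial CYP3A4 kit with dibenzylfluorescein as substrate, read by fluorescence of its enzymatic product. Compound dissolved in DMSO/acetonitrile (5:95). IC50 from means of at least two experiments in triplicate.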

Cytochrome P450 3A4, sequence (P08684 whole entry): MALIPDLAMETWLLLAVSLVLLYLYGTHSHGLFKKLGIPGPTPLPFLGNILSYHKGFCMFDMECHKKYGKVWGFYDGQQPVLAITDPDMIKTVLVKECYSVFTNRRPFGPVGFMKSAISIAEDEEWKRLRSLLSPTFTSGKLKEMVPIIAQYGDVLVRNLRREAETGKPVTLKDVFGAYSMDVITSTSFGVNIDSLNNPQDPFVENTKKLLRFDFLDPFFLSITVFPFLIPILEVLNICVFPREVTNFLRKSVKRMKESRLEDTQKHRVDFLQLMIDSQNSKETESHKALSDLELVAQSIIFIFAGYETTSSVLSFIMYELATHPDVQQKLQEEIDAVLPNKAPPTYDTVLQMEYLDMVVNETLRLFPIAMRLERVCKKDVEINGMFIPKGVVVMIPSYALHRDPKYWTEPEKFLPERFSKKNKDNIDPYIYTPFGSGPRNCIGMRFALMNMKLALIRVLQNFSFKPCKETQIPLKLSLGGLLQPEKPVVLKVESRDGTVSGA

| Compound | IC50 [1] [nM] | inhibition [2] [%] | percent proliferation above basal control at 0.1 µM (T47D [3]) [%] | % proliferation above basal control (0% = control) at 1 µM (T47D [4]) [%] | inhibition [5] [%] | inhibition [6] [%] | inhibition [7] [%] | inhibition [8] | IC50 [9] [nM] | percent proliferation above basal control at 1 µM (MCF7 [10]) [%] | percent proliferation above basal control at 0.1 µM (MCF7 [11]) [%] | inhibition [12] | inhibition [13] | IC50 (Cytochrome P450 3A4) [µM] |
| --- | --- | --- | --- | --- | --- | --- | --- | --- | --- | --- | --- | --- | --- | --- |
| C[C@]12CC[C@@H]3c4ccc(OCCBr)cc4CC[C@H]3[C@@H]1C[C@H](Cc1cccc(C(N)=O)c1)[C@@H]2O | 172 | 37 | 0 | 0 | – | – | – | – | – | – | – | – | – | – |
| C[C@]12CC[C@@H]3c4ccc(CCBr)cc4CC[C@H]3[C@@H]1C[C@H](Cc1cccc(C(N)=O)c1)[C@@H]2O | – | – | – | – | 9 | 34 | 7 | Active | 97 | 0 | 0 | Active | tde | 3.9 |
| C[C@]12CC[C@@H]3c4ccc(CCCBr)cc4CC[C@H]3[C@@H]1C[C@H](Cc1cccc(C(N)=O)c1)[C@@H]2O | 153 | 41 | 0 | 0 | – | – | – | – | – | – | – | – | – | – |
